Experimental data as given in ChEMBL document CHEMBL1140495, “Neutral 5-substituted 4-anilinoquinazolines as potent, orally active inhibitors of erbB2 receptor tyrosine kinase” (Bioorg Med Chem Lett, 2007).
Active and inactive are the calls of the source. No cut-off for these calls is given here.

Tests used:
[1] = biological target: T1, Receptor tyrosine-protein kinase erbB-2 (Homo sapiens, UniProt P04626); assay: Inhibition of ErbB2 kinase
[2] = Lipophilicity, log D of the compound; assay type: physicochemical; settings: octanol/water
[3] = biological target: T1, Receptor tyrosine-protein kinase erbB-2; assay: Inhibition of Erb2 autophosphorylation by cellular clone 24 assay; assay type: functional
[4] = biological target: Epidermal growth factor receptor (Homo sapiens, UniProt P00533)
Chain of Epidermal growth factor receptor (P00533 whole entry): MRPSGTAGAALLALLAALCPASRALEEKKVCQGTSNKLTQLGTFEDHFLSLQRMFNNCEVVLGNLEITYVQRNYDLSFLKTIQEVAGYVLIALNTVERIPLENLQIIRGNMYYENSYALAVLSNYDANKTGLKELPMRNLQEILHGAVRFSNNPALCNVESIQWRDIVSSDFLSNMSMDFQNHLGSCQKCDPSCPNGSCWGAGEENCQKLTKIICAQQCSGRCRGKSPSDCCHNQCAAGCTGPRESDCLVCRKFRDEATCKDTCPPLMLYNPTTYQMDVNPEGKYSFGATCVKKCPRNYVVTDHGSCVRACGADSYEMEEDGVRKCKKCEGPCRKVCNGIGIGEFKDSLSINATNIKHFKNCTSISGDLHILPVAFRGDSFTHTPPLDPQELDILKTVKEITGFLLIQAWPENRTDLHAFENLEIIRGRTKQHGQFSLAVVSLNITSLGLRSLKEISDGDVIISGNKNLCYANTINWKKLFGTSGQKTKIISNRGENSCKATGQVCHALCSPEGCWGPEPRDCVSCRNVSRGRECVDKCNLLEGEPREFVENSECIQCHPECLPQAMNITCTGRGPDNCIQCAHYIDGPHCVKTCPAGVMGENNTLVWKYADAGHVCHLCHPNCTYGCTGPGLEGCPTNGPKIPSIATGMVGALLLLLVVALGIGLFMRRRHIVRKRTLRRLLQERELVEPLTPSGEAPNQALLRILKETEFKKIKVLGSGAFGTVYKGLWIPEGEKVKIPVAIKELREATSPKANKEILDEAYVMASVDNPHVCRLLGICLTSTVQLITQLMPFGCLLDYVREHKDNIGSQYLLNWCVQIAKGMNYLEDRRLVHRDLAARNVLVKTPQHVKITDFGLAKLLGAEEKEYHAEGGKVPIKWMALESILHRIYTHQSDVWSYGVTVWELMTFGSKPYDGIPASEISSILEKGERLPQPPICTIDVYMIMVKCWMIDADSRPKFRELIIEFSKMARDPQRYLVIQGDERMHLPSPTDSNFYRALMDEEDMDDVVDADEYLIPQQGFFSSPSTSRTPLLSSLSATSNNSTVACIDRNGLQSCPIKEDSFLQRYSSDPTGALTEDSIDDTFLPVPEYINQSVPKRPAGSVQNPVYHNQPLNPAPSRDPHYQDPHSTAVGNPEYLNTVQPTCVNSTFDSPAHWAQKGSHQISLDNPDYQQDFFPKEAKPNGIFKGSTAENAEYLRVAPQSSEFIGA

[5] = AUC (0 to 24 hrs) in Alderley Park rat at 5 mg/kg, po; assay type: ADME, organism-based; design: time < 24 hr, dose 5 mg/kg, route oral; settings: plasma
Outline: (§1)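 Pharmacokinetics after intravenous dosing at 2 mg/kg and oral dosing at 5 mg/kg in immunocompetent female Alderley Park mice and in female Alderley Park rats. Male Alderley Park beagles received 50 mg iv and 250 mg p.o.; dog figures are means. AUC is AUC0-24 taken from the oral dose.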

Canis familiaris [6] = assay: Bioavailability in Alderley Park Beagle dog at 50 mg/kg, iv and […], po; assay type: ADME, organism-based, Canis lupus familiaris; settings: in vivo; outline: as §1
[7] = Volume of distribution at steady state in Alderley Park Beagle dog at 50 mg/kg, iv and […], po; assay type: ADME, organism-based, Canis lupus familiaris; settings: in vivo, read-out: Vdss; outline: as §1
[8] = Plasma concentration in mouse at 50 mg/kg, po in presence of 1-aminobenzotriazole after 16 hrs; assay type: ADME, organism-based; design: dose 50 mg/kg, route oral
[9] = Bioavailability in Alderley Park rat at 2 mg/kg, iv and 5 mg/kg, po; assay type: ADME, organism-based; settings: in vivo; outline: as §1
[10] = Antiproliferative activity against BT474C cells; assay type: functional, cell-based; settings: Homo sapiens
[11] = Plasma concentration in mouse at 50 mg/kg, po in presence of 1-aminobenzotriazole after 2 hrs; assay type: ADME, organism-based; design: dose 50 mg/kg, route oral
Mus musculus [12] = assay: Inhibition of erbB2 phosphorylation in human BT474C cells xenografted mouse at 50 mg/kg, po bid for 21 days; assay type: functional; settings: 504 h
[13] = Plasma concentration in mouse at 50 mg/kg, po in presence of 1-aminobenzotriazole after 24 hrs; assay type: ADME, organism-based; design: dose 50 mg/kg, route oral
[14] = biological target: Proto-oncogene tyrosine-protein kinase Src (Homo sapiens, UniProt P12931); assay: Inhibition of Src
Chain of Proto-oncogene tyrosine-protein kinase Src (P12931 2-536 limits assumed): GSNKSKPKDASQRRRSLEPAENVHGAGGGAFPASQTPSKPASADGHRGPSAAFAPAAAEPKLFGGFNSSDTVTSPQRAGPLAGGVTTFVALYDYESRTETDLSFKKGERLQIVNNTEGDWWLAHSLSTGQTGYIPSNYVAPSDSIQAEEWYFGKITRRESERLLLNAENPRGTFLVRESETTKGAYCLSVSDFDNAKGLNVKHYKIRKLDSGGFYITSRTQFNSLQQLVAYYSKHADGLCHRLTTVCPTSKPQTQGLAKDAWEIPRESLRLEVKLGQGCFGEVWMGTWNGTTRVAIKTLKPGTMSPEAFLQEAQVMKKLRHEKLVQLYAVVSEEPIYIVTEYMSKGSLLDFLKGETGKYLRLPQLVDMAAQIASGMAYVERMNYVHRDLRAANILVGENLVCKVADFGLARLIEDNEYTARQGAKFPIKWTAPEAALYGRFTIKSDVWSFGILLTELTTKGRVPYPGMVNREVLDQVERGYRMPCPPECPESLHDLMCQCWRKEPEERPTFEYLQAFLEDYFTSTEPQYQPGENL

Mus musculus [15] = assay: Bioavailability in Alderley Park mouse at 2 mg/kg, iv and 5 mg/kg, po; assay type: ADME, organism-based; settings: in vivo; outline: as §1
LoVo [16] = assay: Growth inhibition of LoVo cells xenografted in mouse at 50 mg/kg, po bid; assay type: functional, organism-based; design: dose 50 mg/kg; settings: Homo sapiens
Outline: (§2)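 LoVo xenografts in mice were dosed orally at 50 mg/kg b.i.d. Tumour growth and tumour phospho-EGFR were assessed.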

[17] = Plasma concentration in mouse at 50 mg/kg, po after 2 hrs; assay type: ADME, organism-based; design: dose 50 mg/kg, route oral
Outline: (§3)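 Female mice were given a single oral dose of 50 mg/kg without ABT. Total plasma concentration was measured at 2, 4, 6, 16 and 24 h, and AUC was derived.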

[18] = Clearance in Alderley Park rat at 2 mg/kg, iv and 5 mg/kg, po; assay type: ADME, organism-based; settings: in vivo; outline: as §1
Phospholipidosis = assay: In vivo phospholipidosis in rat after 14 days at 600 mg/kg dose q.d.; assay type: ADME, organism-based; design: dose 600 mg/kg; settings: 336 h
Outline: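 Rat toxicology study lasting 14 days with once-daily dosing at up to 600 mg/kg, examined for phospholipidosis.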

KB [19] = assay: Antiproliferative activity against human KB cells
[20] = AUC in mouse at 50 mg/kg, po in presence of 1-aminobenzotriazole; assay type: ADME, organism-based; design: dose 50 mg/kg, route oral; settings: plasma
[21] = Volume of distribution at steady state in Alderley Park mouse at 2 mg/kg, iv and 5 mg/kg, po; assay type: ADME, organism-based; settings: in vivo, read-out: Vdss; outline: as §1
[22] = Plasma concentration in mouse at 50 mg/kg, po in presence of 1-aminobenzotriazole after 4 hrs; assay type: ADME, organism-based; design: dose 50 mg/kg, route oral
LoVo [23] = assay: Growth inhibition of LoVo cells xenografted in rat at 300 mg/kg, po qd; settings: Homo sapiens
[24] = biological target: Vascular endothelial growth factor receptor 2 (Homo sapiens, UniProt P35968); assay: Inhibition of Kdr
Chain of Vascular endothelial growth factor receptor 2 (P35968 whole entry): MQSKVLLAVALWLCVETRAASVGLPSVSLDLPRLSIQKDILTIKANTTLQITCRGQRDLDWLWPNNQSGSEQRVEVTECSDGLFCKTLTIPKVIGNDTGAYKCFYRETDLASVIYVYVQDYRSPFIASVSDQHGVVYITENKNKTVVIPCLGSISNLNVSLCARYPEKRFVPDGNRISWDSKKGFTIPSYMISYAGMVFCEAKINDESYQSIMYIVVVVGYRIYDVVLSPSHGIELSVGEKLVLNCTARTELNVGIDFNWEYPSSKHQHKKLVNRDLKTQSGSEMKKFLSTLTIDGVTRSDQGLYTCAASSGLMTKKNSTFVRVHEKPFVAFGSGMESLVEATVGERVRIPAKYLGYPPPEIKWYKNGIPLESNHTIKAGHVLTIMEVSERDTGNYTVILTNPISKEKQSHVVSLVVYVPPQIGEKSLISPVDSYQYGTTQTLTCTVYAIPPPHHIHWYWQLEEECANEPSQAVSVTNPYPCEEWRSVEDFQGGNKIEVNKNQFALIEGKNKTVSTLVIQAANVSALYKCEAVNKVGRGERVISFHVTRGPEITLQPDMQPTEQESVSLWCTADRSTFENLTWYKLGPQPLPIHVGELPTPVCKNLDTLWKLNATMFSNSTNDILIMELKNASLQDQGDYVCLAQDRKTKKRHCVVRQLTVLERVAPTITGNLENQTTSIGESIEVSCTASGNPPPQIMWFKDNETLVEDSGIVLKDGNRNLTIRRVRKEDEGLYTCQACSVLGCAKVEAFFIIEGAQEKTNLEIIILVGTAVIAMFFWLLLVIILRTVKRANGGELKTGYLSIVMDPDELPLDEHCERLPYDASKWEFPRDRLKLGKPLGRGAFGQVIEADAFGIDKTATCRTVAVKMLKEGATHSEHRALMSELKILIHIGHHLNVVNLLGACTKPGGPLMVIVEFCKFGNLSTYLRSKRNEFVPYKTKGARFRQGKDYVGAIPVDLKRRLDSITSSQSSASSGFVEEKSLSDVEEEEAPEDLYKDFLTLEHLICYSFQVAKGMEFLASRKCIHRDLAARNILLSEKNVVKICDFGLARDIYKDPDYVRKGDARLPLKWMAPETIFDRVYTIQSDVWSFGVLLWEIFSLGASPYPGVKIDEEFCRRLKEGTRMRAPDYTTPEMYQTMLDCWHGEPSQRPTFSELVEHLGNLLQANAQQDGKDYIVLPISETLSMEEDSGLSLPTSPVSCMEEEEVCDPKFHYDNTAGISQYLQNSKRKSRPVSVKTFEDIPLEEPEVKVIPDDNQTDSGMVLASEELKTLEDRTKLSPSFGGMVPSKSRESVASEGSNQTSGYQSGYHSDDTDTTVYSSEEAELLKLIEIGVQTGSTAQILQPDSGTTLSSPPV

Mus musculus [25] = assay: AUC in mouse at 50 mg/kg, po; assay type: ADME, organism-based, Plasma; design: dose 50 mg/kg, route oral; settings: in vivo; outline: as §3
BT474C [26] = assay: Antitumor activity against human BT474C cells xenografted mouse at 50 mg/kg, po bid for 21 days; assay type: functional, organism-based; design: dose 50 mg/kg
Rattus norvegicus = assay: Inhibition of phospho-EGFR in LoVo cells xenografted rat at 300 mg/kg, po qd
KB [27] = assay: Effect on growth of human KB cells
Canis familiaris [28] = assay: AUC (0 to 24 hrs) in Alderley Park Beagle dog at […], po; assay type: ADME, organism-based, Canis lupus familiaris, Plasma; design: time < 24 hr, route oral; settings: in vivo; outline: as §1
BT474C [29] = assay: Antitumor activity against human BT474C cells xenografted mouse at 50 mg/kg, po qd for 21 days; assay type: functional, organism-based; design: dose 50 mg/kg
[30] = Volume of distribution at steady state in Alderley Park rat at 2 mg/kg, iv and 5 mg/kg, po; assay type: ADME, organism-based; settings: in vivo, read-out: Vdss; outline: as §1
[31] = Plasma concentration in mouse at 50 mg/kg, po in presence of 1-aminobenzotriazole after 6 hrs; assay type: ADME, organism-based; design: dose 50 mg/kg, route oral
Mus musculus [32] = assay: Inhibition of phospho-EGFR in LoVo cells xenografted mouse at 50 mg/kg, po bid; assay type: functional, organism-based; design: dose 50 mg/kg; outline: as §2
Mus musculus [33] = assay: AUC (0 to 24 hrs) in Alderley Park mouse at 5 mg/kg, po; assay type: ADME, organism-based, Plasma; design: time < 24 hr, dose 5 mg/kg, route oral; settings: in vivo; outline: as §1
Mus musculus [34] = assay: Inhibition of erbB2 phosphorylation in human BT474C cells xenografted mouse at 50 mg/kg, po

T1 sequence (P04626 whole entry): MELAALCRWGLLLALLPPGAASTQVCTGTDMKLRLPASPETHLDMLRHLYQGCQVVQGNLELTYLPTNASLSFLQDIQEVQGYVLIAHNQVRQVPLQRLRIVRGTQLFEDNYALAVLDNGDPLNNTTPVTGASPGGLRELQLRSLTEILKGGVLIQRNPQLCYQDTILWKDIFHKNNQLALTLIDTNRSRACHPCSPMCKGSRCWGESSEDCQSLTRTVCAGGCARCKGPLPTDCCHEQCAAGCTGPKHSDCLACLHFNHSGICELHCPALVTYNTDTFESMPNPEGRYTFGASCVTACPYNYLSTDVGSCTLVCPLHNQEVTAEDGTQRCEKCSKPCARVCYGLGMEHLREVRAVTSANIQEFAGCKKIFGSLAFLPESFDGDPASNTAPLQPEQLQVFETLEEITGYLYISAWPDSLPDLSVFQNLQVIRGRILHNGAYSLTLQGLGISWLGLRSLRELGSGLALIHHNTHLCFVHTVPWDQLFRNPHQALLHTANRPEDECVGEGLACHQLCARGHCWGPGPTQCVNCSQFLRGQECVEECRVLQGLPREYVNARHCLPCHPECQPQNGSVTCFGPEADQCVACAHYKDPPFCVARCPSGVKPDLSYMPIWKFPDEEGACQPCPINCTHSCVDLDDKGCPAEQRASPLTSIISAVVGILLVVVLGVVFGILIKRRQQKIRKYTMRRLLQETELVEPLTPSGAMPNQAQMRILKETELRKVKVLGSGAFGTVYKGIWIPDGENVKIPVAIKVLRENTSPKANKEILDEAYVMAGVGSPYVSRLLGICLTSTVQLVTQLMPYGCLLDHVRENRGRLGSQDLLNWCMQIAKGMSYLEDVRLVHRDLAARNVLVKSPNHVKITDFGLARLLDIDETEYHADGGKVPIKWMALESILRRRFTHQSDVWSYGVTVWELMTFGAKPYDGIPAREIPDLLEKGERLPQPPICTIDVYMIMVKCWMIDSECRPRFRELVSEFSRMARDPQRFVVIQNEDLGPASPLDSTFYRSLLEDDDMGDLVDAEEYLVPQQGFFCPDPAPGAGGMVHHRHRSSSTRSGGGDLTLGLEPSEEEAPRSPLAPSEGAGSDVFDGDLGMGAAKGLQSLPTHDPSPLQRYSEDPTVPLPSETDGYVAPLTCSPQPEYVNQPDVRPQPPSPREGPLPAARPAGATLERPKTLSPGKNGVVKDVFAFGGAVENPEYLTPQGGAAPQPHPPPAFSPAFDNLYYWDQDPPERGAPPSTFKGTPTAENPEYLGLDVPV

**Q.** For C[C@@H](CN(C)C(=O)CO)Oc1cccc2ncnc(Nc3ccc(OCc4ccccn4)c(Cl)c3)c12, which IC50 [1] is on record?
**A.** 22 nM

**Q.** What about the logD [2] of the same compound?
**A.** 3

**Q.** What about the IC50 [3] of the same compound?
**A.** 291 nM

**Q.** What about the IC50 [4] of the same compound?
**A.** 191 nM

**Q.** With C[C@@H](COc1cccc2ncnc(Nc3ccc(OCc4ccccn4)c(Cl)c3)c12)N(C)C(=O)CO as the compound, how does the IC50 [1] read?
**A.** 19 nM

**Q.** What about the logD [2] of the same compound?
**A.** 3

**Q.** And the IC50 [3]?
**A.** 131 nM

**Q.** And the IC50 [4]?
**A.** 2580 nM

**Q.** Which AUC(0-t) at 24 h [5] does the source give for CN(CCOc1cccc2ncnc(Nc3ccc(OCc4ccccn4)c(Cl)c3)c12)C(=O)CO here?
**A.** 5.5 µM·h

**Q.** And the IC50 [1]?
**A.** 4 nM

**Q.** What about the F (Canis familiaris [6]) of the same compound?
**A.** 51%

**Q.** What about the Vd [7] of the same compound?
**A.** 1 L/kg

**Q.** What about the concentration at 16 h [8] of the same compound?
**A.** 0.026 µM

**Q.** And the bioavailability [9]?
**A.** 32%

**Q.** And the IC50 [10]?
**A.** 130 nM

**Q.** And the concentration at 2 h [11]?
**A.** 16.5 µM

**Q.** And the inhibition in vivo at 50 mg/kg (Mus musculus [12])?
**A.** 70%

**Q.** And the concentration at 24 h [13]?
**A.** 0.007 µM

**Q.** What about the IC50 [14] of the same compound?
**A.** > 1000 nM

**Q.** And the F (Mus musculus [15])?
**A.** 4%

**Q.** And the Activity (LoVo [16])?
**A.** inactive

**Q.** What about the concentration at 2 h [17] of the same compound?
**A.** 0.35 µM

**Q.** And the clearance [18]?
**A.** 10 mL/min/kg

**Q.** And the Phospholipidosis (Phospholipidosis)?
**A.** Not Active

**Q.** What about the IC50 (KB [19]) of the same compound?
**A.** 621 nM

**Q.** What about the AUC [20] of the same compound?
**A.** 99 µM·h

**Q.** And the Vd [21]?
**A.** 0.7 L/kg

**Q.** And the concentration at 4 h [22]?
**A.** 13.8 µM

**Q.** What about the Activity (LoVo [23]) of the same compound?
**A.** inactive

**Q.** And the logD [2]?
**A.** 3

**Q.** What about the IC50 [3] of the same compound?
**A.** 43 nM

**Q.** And the IC50 [24]?
**A.** > 1000 nM

**Q.** And the AUC (Mus musculus [25])?
**A.** 0.89 µM·h

**Q.** What about the Activity (BT474C [26]) of the same compound?
**A.** Active

**Q.** What about the Activity (Rattus norvegicus) of the same compound?
**A.** inactive

**Q.** What about the IC50 (KB [27]) of the same compound?
**A.** 8140 nM

**Q.** And the AUC (Canis familiaris [28])?
**A.** 32 µM·h

**Q.** And the Activity (BT474C [29])?
**A.** Active

**Q.** What about the Vd [30] of the same compound?
**A.** 0.9 L/kg

**Q.** What about the concentration at 6 h [31] of the same compound?
**A.** 6.3 µM

**Q.** What about the Activity (Mus musculus [32]) of the same compound?
**A.** inactive

**Q.** What about the AUC (Mus musculus [33]) of the same compound?
**A.** 0.02 µM·h

**Q.** What about the IC50 [4] of the same compound?
**A.** 35 nM

**Q.** What about the inhibition in vivo at 50 mg/kg (Mus musculus [34]) of the same compound?
**A.** 70%

**Q.** For C[C@H](CN(C)C(=O)CO)Oc1cccc2ncnc(Nc3ccc(OCc4ccccn4)c(Cl)c3)c12, which IC50 [1] is on record?
**A.** < 2 nM

**Q.** What about the IC50 [10] of the same compound?
**A.** 34 nM

**Q.** And the IC50 (KB [19])?
**A.** 141 nM

**Q.** And the logD [2]?
**A.** 3

**Q.** What about the IC50 [3] of the same compound?
**A.** 11 nM

**Q.** What about the IC50 (KB [27]) of the same compound?
**A.** 6940 nM

**Q.** What about the IC50 [4] of the same compound?
**A.** 2 nM

**Q.** With C[C@H](COc1cccc2ncnc(Nc3ccc(OCc4ccccn4)c(Cl)c3)c12)N(C)C(=O)CO as the compound, how does the IC50 [1] read?
**A.** < 2 nM

**Q.** What about the logD [2] of the same compound?
**A.** 3

**Q.** What about the IC50 [3] of the same compound?
**A.** 11 nM

**Q.** And the IC50 [4]?
**A.** 3 nM

**Q.** For O=C(CO)N1CCC[C@H]1COc1cccc2ncnc(Nc3ccc(OCc4ccccn4)c(Cl)c3)c12, which IC50 [1] is on record?
**A.** 2 nM

**Q.** What about the logD [2] of the same compound?
**A.** 3

**Q.** What about the IC50 [3] of the same compound?
**A.** 259 nM

**Q.** And the IC50 [4]?
**A.** 327 nM

**Q.** Which IC50 [1] does the source give for O=C(CO)N1CCC[C@@H]1COc1cccc2ncnc(Nc3ccc(OCc4ccccn4)c(Cl)c3)c12 here?
**A.** < 2 nM

**Q.** And the logD [2]?
**A.** 3

**Q.** And the IC50 [3]?
**A.** 147 nM

**Q.** What about the IC50 [4] of the same compound?
**A.** 97 nM
